# Screening data (PubChem)
# Dynein cargo inh = dynein cargo transport inhibition; 220,000 tested, 0.47% active; AID 1381; z-score, hits read low; 3617.4 mouse cells, GR-EGFP nuclear translocation imaging; test concentration mostly 20 µM; stimulated with dexamethasone, 1 µM; stronger effect = lower value;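 active = plate z-score of nuclear minus cytoplasmic receptor signal below a set negative limit, without overly bright fluorescence or cell loss, cut at about -3.5 in these data, passing the limit was not always enough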;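 note: z-score of nuclear minus cytoplasmic ring GR-EGFP intensity difference per well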
#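 Buffer or medium: tetracycline-free induction medium containing charcoal-stripped FBS / Reagent: dexamethasone agonist, 1.0 µM final, for 30 min / Technique: automated 10x imaging of fixed Hoechst-stained cells / Times: induction 48 h, compound 1 h, agonist 30 min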
# EP2 antag = EP2 receptor (human) inhibition | P43116 | C6 glioma cells expressing human EP2, cAMP TR-FRET; cells stimulated with saturating PGE2 | inhibition, % at 25 µM | 260,000 tested, 0.52% active | AID 1422;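 active = percent inhibition above 40 after rounding to a whole number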;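 note: rat C6 glioma host cells with rolipram phosphodiesterase inhibitor present; the protocol text gives 20 µM as final concentration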
# Target sequence (P43116 whole entry, looked up): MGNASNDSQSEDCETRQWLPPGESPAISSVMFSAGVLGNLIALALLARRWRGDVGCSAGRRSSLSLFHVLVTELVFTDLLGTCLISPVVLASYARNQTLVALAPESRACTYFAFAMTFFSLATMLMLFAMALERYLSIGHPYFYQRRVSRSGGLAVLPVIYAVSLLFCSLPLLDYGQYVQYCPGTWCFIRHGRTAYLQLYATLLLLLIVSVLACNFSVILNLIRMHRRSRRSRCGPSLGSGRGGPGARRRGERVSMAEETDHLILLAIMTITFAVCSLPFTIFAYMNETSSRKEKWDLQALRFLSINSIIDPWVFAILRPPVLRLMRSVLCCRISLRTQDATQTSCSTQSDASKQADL
# Hsp70 act = Hsp70 transcriptional activation, primary screen. HeLa Hsp70 promoter luciferase reporter, luminescence; scaled: vehicle 0, proteasome-inhibitor control 100%. activation, % at 10 µM. 200,000 tested, 0.04% active. AID 1203;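 active = activation above the mean across all tested compounds plus 3 SD, cutoff set per campaign, cut at about 5.5% in these data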;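 note: 100% = MG132 at 30 µM as the positive control and 0% = DMSO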
# EP2 mod = modulates human prostaglandin E2 receptor EP2 signaling | P43116 | EP2-expressing cells, cAMP HTRF FRET, PGE2 co-stimulation | induction, % at 25 µM | 260,000 tested, 0.83% active | AID 940;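 active = compounds whose cAMP rise, as percent of the full-agonist control response, exceeds 60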;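 note: rat C6 glioma line stably carrying human EP2 under a CMV promoter; the protocol text gives 20 µM as final concentration; 100% = response of wells given 1 µM PGE2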
# EP2 cAMP induct = EP2 receptor cAMP induction, counter-screens negative. calls only at 20 µM (by protocol). AID 1080. C6 glioma EP2 cells, cAMP HTRF induction; plus low (about EC15) PGE2 agonist. shares compounds with EP2 mod. 1,300 tested, 47% active;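 active = cAMP induction above 50% in the main assay while under 30% in all four parallel counter assays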;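 note: rat C6 glioma cells stably expressing human EP2 receptor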
# * marks the source's active call; other numbers are inactive results; i = inactive; x = not tested or not shown; + = active, no number; ! = not active in a repeat. In the library only some 1.7% were active in any assay of this set; here they are far more common.
SMILES,Dynein cargo inh,EP2 antag,Hsp70 act,EP2 mod,EP2 cAMP induct
Cc1noc(C)c1CSc1ncnc2sc(C)c(C)c12,0.47,6,0,63*,+
CSc1nc2nccc(-c3ccc(-c4ccccc4)cc3)n2n1,-0.33,10,0,70*,i
CCSc1nc2ccccc2n1C(=O)/C=C/c1ccc(OC)c(OC)c1,-0.83,7,0,22,x
COc1ccc(N2CCN(C(=O)NC3CC(=O)N(c4ccc(OC)cc4)C3)CC2)cc1 (configuration not stated),-1.1,6,0,-51,x
Cc1noc(C)c1CSc1ncnc2sc3c(c12)CCCCC3,1.5,9,0,56,+
CCOc1cccc(CNc2ccc(O)cc2)c1OCc1ccccc1Cl,x,11,0,84*,+
CS(=O)(=O)N1CCN(C2CCCCCCC2)CC1,x,9,x,-22,x
O=C1CCCc2ccccc2N1Cc1c(Cl)cccc1Cl,0.13,9,0,72*,+
CN1CCN(c2ccccc2NC(=O)c2ccc(N3CCCCC3)c([N+](=O)[O-])c2)CC1,0.25,8,0,-8,x
O=C(CN(c1ccc2c(c1)OCCO2)S(=O)(=O)c1ccccc1)NCc1cccnc1,x,11,x,-6,x
COc1ccccc1-c1nnc(SCC(=O)c2ccc(C3CCCCC3)cc2)n1Cc1ccco1,-0.64,7,0,54,+
CCOC(=O)/C(N=Nc1c(Br)cc(Br)cc1Br)=C(\C)O,-0.39,8,0,68*,i
CC(=O)/C=C(\C)Nc1ccc(-c2cnc(-c3ccccc3)o2)cc1,-0.35,20,0,-26,x
Cc1nc2cc(F)ccc2n1C1CCN(C(=O)c2cccc(F)c2)CC1,x,4,x,-10,x
COCCSc1nnc(NC(=O)c2cc(Cl)ccc2OC)s1,x,9,x,-64,x
O=c1[nH]cnc2scc(C3COc4ccccc4O3)c12 (configuration not stated),0.38,12,0,38,x
COc1ccccc1/C=C/C(=O)OCC(=O)Nc1ccccc1Sc1ccccc1,0.84,8,0,71*,+
COc1ccc(-c2noc(COc3ccc4c(c3)OCO4)n2)cc1OC,0.13,10,0,-47,x
Cc1cc(-c2ccc(Br)s2)nc(-n2cccc2)n1,-0.13,23,0,49,x
Cc1cccc(OCCCC(=O)N2CCCc3ccccc32)c1C,1.7,7,0,82*,+
COc1cc(NC(=O)C(C)Sc2nc(-c3ccccc3)cc(C(F)(F)F)n2)c(OC)cc1Cl (configuration not stated),x,15,x,-107,x
Cc1ccc(/C=N/N(Cc2ccccc2)c2ccccc2)o1,0.29,6,0,69*,+
CCc1ccccc1N(C(=O)Cn1nnc2ccccc21)C(C(=O)NC(C)(C)C)c1ccsc1 (configuration not stated),x,7,x,31,x
CCOC(=O)c1c(NC(=O)CN2CCCCC2)sc(C)c1C,-0.17,6,0,67*,+
C/C(=N\N)c1c(-c2ccccc2)c2cc(C)ccc2[nH]c1=O,-0.43,11,x,14,x
SMILES,Dynein cargo inh,EP2 antag,Hsp70 act,EP2 mod,EP2 cAMP induct
O=C(Nc1ccccc1)c1nn(-c2cccc(C(F)(F)F)c2)ccc1=O,-0.75,8,0,84*,+
COCCNC(=O)Cn1cnc2c(cnn2-c2ccccc2Cl)c1=O,x,14,x,-1,x
c1ccn(-c2ncnc3sc4c(c23)CCCC4)c1,0.68,10,0,65*,+
CCOc1ccc(CN2CCN(C(=O)c3cc(OC)cc(OC)c3)CC2)cc1,x,9,x,-31,x
c1ccc(C2=Nc3ccccc3NC(c3ccccc3)C2)cc1 (configuration not stated),-0.091,1,0,65*,+
CCOC(=O)c1cccc(NC(=O)/C=C/c2cccc([N+](=O)[O-])c2)c1,-0.7,4,0,13,x
CNC[C@H](O)c1ccc(O)c(O)c1,0.87,10,0,86*,i
CCc1nc(N2CCCCC2)c2oc3ccccc3c2n1,3.2,8,0,76*,i
CCOC(=O)C1CCN(C(=O)c2c(Cl)cccc2Cl)CC1,x,10,x,-13,x
Cc1cc(NC(=O)CSc2ncnc3sc4c(c23)CCC(C)C4)no1 (configuration not stated),x,7,x,-6,x
C=CCn1c(=S)[nH]c2sccc2c1=O,0.77,18,0,53,i
CCCCc1n[nH]c(=S)n1Cc1ccc(Cl)cc1,0.46,6,0,52,i
CC1(C)Cc2c(C#N)c(N3CCCC3)nc(-c3ccco3)c2CO1,-1.7,11,0,76*,i
COc1ccc2cc(C)c(SCC(=O)Nc3ccc(N(C)C)cc3)nc2c1,x,14,x,-20,x
CCOC(=O)c1oc2ccccc2c1NC(=O)CCl,-0.54,8,x,-13,x
CCCn1c(SCC(=O)Nc2cc(Cl)ccc2C)nnc1-c1ccco1,x,11,x,-4,x
CCN(CC)C(=O)Cn1cc(C(=O)C(=O)NCc2ccco2)c2ccccc21,0.6,2,0,67*,i
O=C1CN2C(=Nc3ccc(Cl)cc3C2c2ccccc2)CN1 (configuration not stated),-1.2,12,0,20,x
O=S(=O)(O)c1ccc2c(N=Nc3c(O)ccc4ccccc34)cccc2c1,x,41*,x,75*,i
CCOC(=O)c1ccccc1NC(=O)C1COc2ccccc2O1 (configuration not stated),-0.94,11,0,72*,+
C[C@H]1CC[C@@H](C(C)(C)O)CC2=C1CC[C@@H]2C,x,7,x,53,i
CC1(C)Cc2c(C#N)c(NCc3ccco3)nc(-c3ccco3)c2CO1,1.2,5,0,39,x
COc1cc2cc(CN(Cc3nnnn3CC3CCCO3)C3CCCCC3)c(=O)[nH]c2cc1OC (configuration not stated),x,8,x,-37,x
Cc1onc(-c2ccccc2)c1C(=O)N(Cc1ccco1)Cc1cccs1,-0.61,9,0,98*,+
COc1ccc(-n2c(-c3ccccc3)nnc2-c2ccc(Cl)cc2)cc1,0.58,9,0,69*,+
SMILES,Dynein cargo inh,EP2 antag,Hsp70 act,EP2 mod,EP2 cAMP induct
CCN(Cc1ccccc1)C(c1cc2cc(C)cc(C)c2[nH]c1=O)c1nnnn1CCOC (configuration not stated),-0.62,18,0,73*!,i
Cc1ccc(C(=O)Nc2ccccc2N2CCCCC2)cc1[N+](=O)[O-],-0.36,1,0,66*,+
COc1cccc(C(=O)/C=C/c2ccc(N3CCCCC3)c([N+](=O)[O-])c2)c1,-0.56,7,0,-6,x
O=c1cc2c(nn1Cc1c(Cl)cccc1Cl)-c1ccccc1CC2,1,8,0,78*,+
CCOc1ccc(C(=O)Nc2nnn(CC)n2)cc1Br,x,8,x,-17,x
COc1cc(NC(=S)NC(=O)c2cc(C)cc(C)c2)ccc1NC(=O)c1cccs1,x,13,0,68*,i
CCOC(=O)C1CCN(C(=O)C(C)N(c2ccc(OCC)cc2)S(C)(=O)=O)CC1 (configuration not stated),x,6,x,-23,x
